According to ChEMBL document CHEMBL3124924, “Bifunctional ethyl 2-amino-4-methylthiazole-5-carboxylate derivatives: synthesis and in vitro biological evaluation as antimicrobial and anticancer agents” (2014):
Converted amounts (≈) assume the structure as drawn. The source made the active and inactive calls. The calls are words filed in the database; no cut-off is given here.

Assays:
Candida albicans = assay: Antifungal activity against Candida albicans ATCC 10231 assessed as growth inhibition at 1 mg/mL after 48 hrs by agar-cup diffusion method; format: functional; conditions: ATCC 10231, 48 h, read-out: DIZ
Procedure, shortened: (§1)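 Agar-cup diffusion: 1 mL of 6 h broth culture seeded per 100 mL molten sterile agar at 45 °C and poured into plates. 8 mm cups cut, each filled with 0.1 mL of 1 mg/mL test solution. Incubated 37 °C for 24 h, 48 h for C. albicans. DMSO control per organism. Inhibition zone diameter in mm, mean of three measurements.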

Escherichia coli [1] = assay: Antibacterial activity against Escherichia coli ATCC 25922 assessed as growth inhibition at 1 mg/mL after 24 hrs by agar-cup diffusion method; format: functional; conditions: ATCC 25922, 24 h, read-out: DIZ; procedure, shortened: as §1
Bacillus spizizenii [2] = assay: Antibacterial activity against Bacillus subtilis ATCC 6633 assessed as growth inhibition at 1 mg/mL after 24 hrs by agar-cup diffusion method; format: functional; conditions: ATCC 6633, 24 h, read-out: DIZ; procedure, shortened: as §1
U-251 = assay: Cytotoxicity against human U251 cells assessed as growth inhibition at 10 uM after 48 hrs by SRB assay; format: functional; conditions: U-251, 48 h, read-out: GI
Procedure, shortened: (§2)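 NCI-60 one-dose primary screen run by the NCI Drug Evaluation Branch across the full 60-line panel. Single high-dose treatment with 48 h continuous drug exposure. Cell growth estimated by sulforhodamine B protein staining. Results given as percent growth of treated cells and expressed as percentage growth inhibition.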

SNB-75 = assay: Cytotoxicity against human SNB75 cells assessed as growth inhibition at 10 uM after 48 hrs by SRB assay; format: functional; conditions: SNB-75, 48 h, read-out: GI; procedure, shortened: as §2
UACC-62 = assay: Cytotoxicity against human UACC62 cells assessed as growth inhibition at 10 uM after 48 hrs by SRB assay; format: functional; conditions: UACC-62, 48 h, read-out: GI; procedure, shortened: as §2
SK-MEL-5 = assay: Cytotoxicity against human SK-MEL-5 cells assessed as growth inhibition at 10 uM after 48 hrs by SRB assay; format: functional; conditions: SK-MEL-5, 48 h, read-out: GI; procedure, shortened: as §2
SK-MEL-2 = assay: Cytotoxicity against human SK-MEL-2 cells assessed as growth inhibition at 10 uM after 48 hrs by SRB assay; format: functional; conditions: SK-MEL-2, 48 h, read-out: GI; procedure, shortened: as §2
[3] = Cytotoxicity against human UO31 cells assessed as growth inhibition at 10 uM after 48 hrs by SRB assay; format: functional; conditions: UO-31, 48 h, read-out: GI; procedure, shortened: as §2
SN12C = assay: Cytotoxicity against human SN12C cells assessed as growth inhibition at 10 uM after 48 hrs by SRB assay; format: functional; conditions: read-out: GI; procedure, shortened: as §2
CCRF-CEM = assay: Cytotoxicity against human CCRF-CEM cells assessed as growth inhibition at 10 uM after 48 hrs by SRB assay; format: functional; conditions: read-out: GI; procedure, shortened: as §2
T47D = assay: Cytotoxicity against human T47D cells assessed as growth inhibition at 10 uM after 48 hrs by SRB assay; format: functional; conditions: read-out: GI; procedure, shortened: as §2
MDA-MB-468 = assay: Cytotoxicity against human MDA-MB-468 cells assessed as growth inhibition at 10 uM after 48 hrs by SRB assay; format: functional; conditions: MDA-MB-468, 48 h, read-out: GI; procedure, shortened: as §2
[4] = Cytotoxicity against human NCI-ADR-RES cells assessed as growth inhibition at 10 uM after 48 hrs by SRB assay; format: functional; conditions: read-out: GI; procedure, shortened: as §2
MCF7 = assay: Cytotoxicity against human MCF7 cells assessed as growth inhibition at 10 uM after 48 hrs by SRB assay; format: functional; conditions: MCF7, 48 h, read-out: GI; procedure, shortened: as §2
SW-620 = assay: Cytotoxicity against human SW620 cells assessed as growth inhibition at 10 uM after 48 hrs by SRB assay; format: functional; conditions: SW-620, 48 h, read-out: GI; procedure, shortened: as §2
HT-29 = assay: Cytotoxicity against human HT-29 cells assessed as growth inhibition at 10 uM after 48 hrs by SRB assay; format: functional; conditions: HT-29, 48 h, read-out: GI; procedure, shortened: as §2
HCT-15 = assay: Cytotoxicity against human HCT15 cells assessed as growth inhibition at 10 uM after 48 hrs by SRB assay; format: functional; conditions: HCT-15, 48 h, read-out: GI; procedure, shortened: as §2
HCT-116 = assay: Cytotoxicity against human HCT116 cells assessed as growth inhibition at 10 uM after 48 hrs by SRB assay; format: functional; conditions: HCT-116, 48 h, read-out: GI; procedure, shortened: as §2
HCC 2998 = assay: Cytotoxicity against human HCC2998 cells assessed as growth inhibition at 10 uM after 48 hrs by SRB assay; format: functional; conditions: HCC 2998, 48 h, read-out: GI; procedure, shortened: as §2
NCI-H522 = assay: Cytotoxicity against human NCI-H522 cells assessed as growth inhibition at 10 uM after 48 hrs by SRB assay; format: functional; conditions: NCI-H522, 48 h, read-out: GI; procedure, shortened: as §2
NCI-H322M = assay: Cytotoxicity against human NCI-H322M cells assessed as growth inhibition at 10 uM after 48 hrs by SRB assay; format: functional; conditions: read-out: GI; procedure, shortened: as §2
HOP-92 = assay: Cytotoxicity against human HOP92 cells assessed as growth inhibition at 10 uM after 48 hrs by SRB assay; format: functional; conditions: HOP-92, 48 h, read-out: GI; procedure, shortened: as §2
Aspergillus niger = assay: Antifungal activity against Aspergillus niger assessed as growth inhibition at 1 mg/mL after 24 hrs by agar-cup diffusion method; format: functional, organism-based; procedure, shortened: as §1
Pseudomonas aeruginosa [5] = assay: Bactericidal activity against Pseudomonas aeruginosa ATCC 27853 after 18 hrs; format: functional; conditions: ATCC 27853, 18 h
Procedure, shortened: (§3)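 Continuation of the broth-dilution MIC test. A loopful from each tube without visible growth spread on a quarter of a Mueller-Hinton agar plate and incubated 18 h. Lowest concentration giving no growth on subculture taken as the MBC.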

Escherichia coli [6] = assay: Bactericidal activity against Escherichia coli ATCC 25922 after 18 hrs; format: functional; conditions: ATCC 25922, 18 h; procedure, shortened: as §3
Escherichia coli [7] = assay: Antibacterial activity against Escherichia coli ATCC 25922 assessed as growth inhibition after 48 hrs by two-fold serial dilution assay; format: functional; conditions: ATCC 25922, 48 h
Procedure, shortened: (§4)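 Twofold serial broth dilution run on compounds giving inhibition zones of 13 mm or more. Organisms pre-grown in suitable broth at 37 °C, 24 h for bacteria and 48 h for fungi. Dilution series 200, 100, 50, 25, 12.5, 6.25. Each 5 mL tube inoculated with 0.1 mL and incubated 37 °C for 48 h. Tubes scored for presence or absence of growth.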

Bacillus spizizenii [8] = assay: Bactericidal activity against Bacillus subtilis ATCC 6633 after 18 hrs; format: functional; conditions: ATCC 6633, 18 h; procedure, shortened: as §3
Bacillus spizizenii [9] = assay: Antibacterial activity against Bacillus subtilis ATCC 6633 assessed as growth inhibition after 48 hrs by two-fold serial dilution assay; format: functional; conditions: ATCC 6633, 48 h; procedure, shortened: as §4
Staphylococcus aureus [10] = assay: Bactericidal activity against Staphylococcus aureus ATCC 6538 after 18 hrs; format: functional; conditions: ATCC 6538, 18 h; procedure, shortened: as §3
Staphylococcus aureus [11] = assay: Antibacterial activity against Staphylococcus aureus ATCC 6538 assessed as growth inhibition at 1 mg/mL after 24 hrs by agar-cup diffusion method; format: functional; conditions: ATCC 6538, 24 h, read-out: DIZ; procedure, shortened: as §1
Pseudomonas aeruginosa [12] = assay: Antibacterial activity against Pseudomonas aeruginosa ATCC 27853 assessed as growth inhibition at 1 mg/mL after 24 hrs by agar-cup diffusion method; format: functional; conditions: ATCC 27853, 24 h, read-out: DIZ; procedure, shortened: as §1

| Structure (SMILES) | zone of inhibition at 1000 µg/mL (Candida albicans) [mm] | zone of inhibition at 1000 µg/mL (Escherichia coli [1]) [mm] | zone of inhibition at 1000 µg/mL (Bacillus spizizenii [2]) [mm] | inhibition of growth at 10 µM (U-251) [%] | inhibition of growth at 10 µM (SNB-75) [%] | inhibition of growth at 10 µM (UACC-62) [%] | inhibition of growth at 10 µM (SK-MEL-5) [%] | inhibition of growth at 10 µM (SK-MEL-2) [%] | inhibition of growth at 10 µM [3] [%] | inhibition of growth at 10 µM (SN12C) [%] | inhibition of growth at 10 µM (CCRF-CEM) [%] | inhibition of growth at 10 µM (T47D) [%] | inhibition of growth at 10 µM (MDA-MB-468) [%] | inhibition of growth at 10 µM [4] [%] | inhibition of growth at 10 µM (MCF7) [%] | inhibition of growth at 10 µM (SW-620) [%] | inhibition of growth at 10 µM (HT-29) [%] | inhibition of growth at 10 µM (HCT-15) [%] | inhibition of growth at 10 µM (HCT-116) [%] | inhibition of growth at 10 µM (HCC 2998) [%] | also measured |
| --- | --- | --- | --- | --- | --- | --- | --- | --- | --- | --- | --- | --- | --- | --- | --- | --- | --- | --- | --- | --- | --- |
| Cc1nc(NC(=S)Nc2ccc(F)cc2)sc1C(=O)NN | > 13 | > 13 | > 13 | 5.41 | 7.19 | 10.8 | 5.01 | 30 | 11 | 2.43 | < 10 | 2.52 | 5.5 | 10 | < 10 | 6.48 | < 10 | < 10 | 7.87 | 10.5 | inhibition of growth at 10 µM (NCI-H522): < 10%; inhibition of growth at 10 µM (NCI-H322M): 15.1%; inhibition of growth at 10 µM (HOP-92): 33.7%; growth inhibition (GI) (Aspergillus niger): inactive; MBC (Pseudomonas aeruginosa [5]): 50 µg/mL (≈ 154 µM); MBC (Escherichia coli [6]): 12.5 µg/mL (≈ 38.4 µM); MIC (Escherichia coli [7]): 12.5 µg/mL (≈ 38.4 µM); MBC (Bacillus spizizenii [8]): 12.5 µg/mL (≈ 38.4 µM); MIC (Bacillus spizizenii [9]): 12.5 µg/mL (≈ 38.4 µM); MBC (Staphylococcus aureus [10]): 6.25 µg/mL (≈ 19.2 µM); zone of inhibition at 1000 µg/mL (Staphylococcus aureus [11]): > 13 mm; zone of inhibition at 1000 µg/mL (Pseudomonas aeruginosa [12]): > 13 mm |
| Cc1nc(NC(=O)NC2CCCCC2)sc1C(=O)NN | > 13 | > 13 | > 13 | 2.59 | < 10 | 10.2 | < 10 | 29.3 | 16 | < 10 | < 10 | < 10 | 3.73 | 3.01 | < 10 | < 10 | 5.51 | 9.55 | 16.3 | < 10 | inhibition of growth at 10 µM (NCI-H522): 99.5%; inhibition of growth at 10 µM (NCI-H322M): < 10%; inhibition of growth at 10 µM (HOP-92): 82.8%; growth inhibition (GI) (Aspergillus niger): inactive; MBC (Pseudomonas aeruginosa [5]): 200 µg/mL (≈ 673 µM); MBC (Escherichia coli [6]): 100 µg/mL (≈ 336 µM); MIC (Escherichia coli [7]): 50 µg/mL (≈ 168 µM); MBC (Bacillus spizizenii [8]): 100 µg/mL (≈ 336 µM); MIC (Bacillus spizizenii [9]): 100 µg/mL (≈ 336 µM); MBC (Staphylococcus aureus [10]): 50 µg/mL (≈ 168 µM); zone of inhibition at 1000 µg/mL (Staphylococcus aureus [11]): > 13 mm; zone of inhibition at 1000 µg/mL (Pseudomonas aeruginosa [12]): > 13 mm |
| CCOC(=O)c1sc(NC(=O)Nc2ccccc2)nc1C | > 13 | > 13 | > 13 | 9.58 | 47.2 | 20 | 4.58 | 77.6 | 16.1 | 4.19 | 22 | 12.6 | 18.4 | 13.9 | 7.17 | 2.85 | 24.1 | < 10 | 16.3 | 27.4 | inhibition of growth at 10 µM (NCI-H522): 2.64%; inhibition of growth at 10 µM (NCI-H322M): < 10%; inhibition of growth at 10 µM (HOP-92): 64.2%; growth inhibition (GI) (Aspergillus niger): inactive; MBC (Pseudomonas aeruginosa [5]): 100 µg/mL (≈ 327 µM); MBC (Escherichia coli [6]): 25 µg/mL (≈ 81.9 µM); MIC (Escherichia coli [7]): 25 µg/mL (≈ 81.9 µM); MBC (Bacillus spizizenii [8]): 50 µg/mL (≈ 164 µM); MIC (Bacillus spizizenii [9]): 50 µg/mL (≈ 164 µM); MBC (Staphylococcus aureus [10]): 25 µg/mL (≈ 81.9 µM); zone of inhibition at 1000 µg/mL (Staphylococcus aureus [11]): > 13 mm; zone of inhibition at 1000 µg/mL (Pseudomonas aeruginosa [12]): > 13 mm |
